According to paper PMC3742633 (Molecular cancer therapeutics, 2013):

What was measured:
PFKFB4 = PFKFB4 (Homo sapiens, UniProt Q16877); assay: Activity of purified PFKFB4; format: biochemical; conditions: up to 100 μM; data not shown
[1] = tested on: H522 human lung adenocarcinoma cells; assay: Cell viability, trypan blue exclusion; format: cell-based; conditions: NCI-H522, 48 h, read-out: IC50 cytotoxic effects (viability)
[2] = tested on: Jurkat T cell leukemia cells; assay: Annexin V / propidium iodide flow cytometry; format: cell-based, human; conditions: five hours
HL-60(TB) = assay: NCI 60 cell line screen, Sulforhodamine B Assay; format: cell-based; conditions: Homo sapiens, HL-60, 48 h
Outline: (§1)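 Run through the NCI-60 screening service: human cancer cell lines exposed to test compound for 48 h. Growth read as cellular protein content by sulforhodamine B staining, and GI50 derived from this.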

A549/ATCC = assay: NCI 60 cell line screen, Sulforhodamine B Assay; format: cell-based; conditions: Homo sapiens, A549, 48 h
Outline: as §1

HCC-2998 = assay: NCI 60 cell line screen, Sulforhodamine B Assay; format: cell-based; conditions: Homo sapiens, HCC 2998, 48 h
Outline: as §1

UACC-62 = assay: NCI 60 cell line screen, Sulforhodamine B Assay; format: cell-based; conditions: Homo sapiens, UACC-62, 48 h
Outline: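 Run through the National Cancer Institute 60 cell line screening service on its panel of 59 human cancer lines in vitro. Cytostatic/toxic effect was read as cellular protein content (sulforhodamine B) over 48 h.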

IGROV1 = assay: NCI 60 cell line screen, Sulforhodamine B Assay; format: cell-based; conditions: Homo sapiens, IGROV-1, 48 h
Outline: as §1

OVCAR-4 = assay: NCI 60 cell line screen, Sulforhodamine B Assay; format: cell-based; conditions: Homo sapiens, OVCAR-4, 48 h
Outline: as §1

786–0 = assay: NCI 60 cell line screen, Sulforhodamine B Assay; format: cell-based; conditions: Homo sapiens, 786-0, 48 h
Outline: as §1

CAKI-1 = assay: NCI 60 cell line screen, Sulforhodamine B Assay; format: cell-based; conditions: Homo sapiens, CAKI-1, 48 h
Outline: as §1

Chain of PFKFB4 (Q16877 whole entry, species assumed): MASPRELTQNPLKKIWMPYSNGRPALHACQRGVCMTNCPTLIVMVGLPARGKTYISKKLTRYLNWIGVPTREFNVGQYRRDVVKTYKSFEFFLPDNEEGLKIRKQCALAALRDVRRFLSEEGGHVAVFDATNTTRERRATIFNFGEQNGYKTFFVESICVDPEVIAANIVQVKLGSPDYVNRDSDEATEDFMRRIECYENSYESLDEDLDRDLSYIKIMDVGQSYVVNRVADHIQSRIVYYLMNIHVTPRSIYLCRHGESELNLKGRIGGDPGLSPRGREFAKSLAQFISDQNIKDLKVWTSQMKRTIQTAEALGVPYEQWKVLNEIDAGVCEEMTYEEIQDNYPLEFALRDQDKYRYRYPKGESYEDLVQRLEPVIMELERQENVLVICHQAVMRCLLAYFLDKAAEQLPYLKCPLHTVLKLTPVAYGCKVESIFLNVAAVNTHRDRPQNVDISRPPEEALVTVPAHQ

Q: With O=C(C=Cc1ccc2ccccc2n1)c1ccncc1 [PFK15, 1-(4-pyridinyl)-3-(2-quinolinyl)-2-propen-1-one] as the molecule, how does the “inhibition of activity of purified PFKFB4” value (PFKFB4) read?
A: The value was “not inhibit”.

Q: What about the IC50 [1] of the same molecule?
A: Its IC50 is 0.72 µM.

Q: And the “cells undergoing early apoptosis (Annexin V+/PI−)” value ([2]; 3 μM)?
A: Its value is “increased”.

Q: And the “cells undergoing late apoptosis (Annexin V+/PI+)” value ([2]; 3 and 20 μM)?
A: The value was “dose-dependent increase”.

Q: And the GI50 (HL-60(TB))?
A: Its GI50 is 2.04 µM.

Q: What about the GI50 (A549/ATCC) of the same molecule?
A: The GI50 was 5.37 µM.

Q: What about the GI50 (HCC-2998) of the same molecule?
A: The GI50 was 1.91 µM.

Q: What about the GI50 (UACC-62) of the same molecule?
A: Its GI50 is 2.51 µM.

Q: And the GI50 (IGROV1)?
A: Its GI50 is 4.37 µM.

Q: What about the GI50 (OVCAR-4) of the same molecule?
A: Its GI50 is 2.34 µM.

Q: And the GI50 (786–0)?
A: Its GI50 is 2 µM.

Q: And the GI50 (CAKI-1)?
A: The GI50 was 11.5 µM.
